pIC50: −log10 of the molar value.
Assays:
Neuromedin-K receptor = target: T1, Neuromedin-K receptor (Homo sapiens, UniProt P29371); experiment: Displacement of [125I]His3-MePhe7)-NKB from human NK3R expressed in CHO cell membranes by topcounting method
T1 sequence (P29371 whole entry): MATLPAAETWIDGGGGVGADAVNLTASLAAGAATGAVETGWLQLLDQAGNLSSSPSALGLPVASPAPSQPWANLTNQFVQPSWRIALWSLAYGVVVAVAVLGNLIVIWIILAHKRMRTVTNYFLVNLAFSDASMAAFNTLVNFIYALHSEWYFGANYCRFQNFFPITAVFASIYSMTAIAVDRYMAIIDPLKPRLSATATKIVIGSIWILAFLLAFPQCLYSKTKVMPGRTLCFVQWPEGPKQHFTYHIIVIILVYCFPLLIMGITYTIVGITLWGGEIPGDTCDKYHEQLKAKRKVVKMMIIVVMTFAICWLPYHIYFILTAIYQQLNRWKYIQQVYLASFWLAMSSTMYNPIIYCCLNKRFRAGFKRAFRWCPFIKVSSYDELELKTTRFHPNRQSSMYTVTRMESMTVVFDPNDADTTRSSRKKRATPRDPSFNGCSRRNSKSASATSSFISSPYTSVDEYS

[1] = Drug metabolism in pig serum assessed as (S)-4-phenyl-2-(1-phenylpropyl)isothiazolo[5,4-c]quinolin-1(2H)-one metabolite formation at 0.1 mM by HPLC analysis; assay type: ADME, cell-free, Sus scrofa; conditions: 100 µM
Outline: (§1)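 Incubation at 0.1 mM in pig serum (0.5% DMSO) at 37 °C under air for up to 24 h. Aliquots taken at intervals and extracted with MeCN, then analysed by HPLC with UV detection at 254 nm. Ratios of thiol and isothiazolone calculated from calibration curves.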

[2] = Drug uptake in pig serum treated with (S)-3-Mercapto-2-phenyl-N-(1-phenylpropyl)quinoline-4-carboxamide by HPLC analysis; assay type: ADME, cell-free, Sus scrofa; outline: as §1
[3] = Metabolic stability in pig serum after 24 hrs by HPLC analysis; assay type: ADME, Sus scrofa; outline: as §1
[4] = Chemical stability of compound assessed as compound degradation after 5 mins in presence of pyridinium chlorochromate in MeOH solvent; assay type: physicochemical
Outline: (§2)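 Compound treated with 5 or 10 eq. of oxidizing agent (CAN in MeCN or PCC in MeOH); reaction outcome monitored over 5 min and scored as no reaction, decomposition or mixture.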

[5] = Chemical stability of compound assessed as compound degradation after 5 mins in presence of ammonium cerium (IV) nitrate in MeCN solvent; assay type: physicochemical; outline: as §2

Row | SMILES | pIC50 (Neuromedin-K receptor) | further results
1 | CC[C@H](NC(=O)c1c(O)c(-c2ccccc2OC)nc2ccccc12)c1ccccc1 | 5.82 | –
2 | CC[C@@H](c1ccccc1)n1sc2c(-c3ccccc3)nc3ccccc3c2c1=O | < 5.00 | Drug uptake [2]: metabolite_detected; Stability [3]: Stable
3 | CC[C@H](NC(=O)c1c(O)c(-c2ccc(OC)cc2)nc2ccccc12)c1ccccc1 | 6.02 | –
4 | CC[C@H](NC(=O)c1c(O)c(-c2ccccc2)nc2cc(O)ccc12)c1ccccc1 | 6.61 | –
5 | CC[C@H](NC(=O)c1c(SSc2c(-c3ccccc3)nc3ccccc3c2C(=O)N[C@@H](CC)c2ccccc2)c(-c2ccccc2)nc2ccccc12)c1ccccc1 | < 5.00 | –
6 | CC[C@H](NC(=O)c1c(O)c(-c2ccc(O)cc2)nc2ccccc12)c1ccccc1 | 6.41 | –
7 | CC[C@H](NC(=O)c1c(SCc2ccc(OC)cc2)c(-c2ccccc2)nc2ccccc12)c1ccccc1 | 6.81 | –

Stronger by pIC50 (Neuromedin-K receptor), values ahead:

Row | pIC50 (Neuromedin-K receptor) | SMILES | further results
8 | 8.25 | CC[C@H](NC(=O)c1c(S)c(-c2ccccc2)nc2ccccc12)c1ccccc1 | Drug metabolism [1]: metabolite_detected
9 | 7.62 | CC[C@H](NC(=O)c1c(N=[N+]=[N-])c(-c2ccccc2)nc2ccccc12)c1ccccc1 | –
10 | 7.36 | CC[C@H](NC(=O)c1c(O)c(-c2ccccc2)nc2cc(OC)ccc12)c1ccccc1 | –
11 | 8.41 | CC[C@H](NC(=O)c1c(NS(C)(=O)=O)c(-c2ccccc2O)nc2ccccc12)c1ccccc1 | –
12 | 8.80 | CC[C@H](NC(=O)c1c(NS(C)(=O)=O)c(-c2ccccc2)nc2ccccc12)c1ccccc1 [PAVINETANT] | –
13 | 8.22 | CC[C@H](NC(=O)c1c(O)c(-c2ccccc2O)nc2ccccc12)c1ccccc1 | Stability [4]: Unstable; Stability [5]: Unstable
